Activity calls are given as the source filed them. Rule as the data show it, unless noted: active = inhibition above about 30%; inactive = the rest.
Key:
[1] = reducers of endogenous Her2 protein level, primary screen, SKBR3 breast tumor cells, AlphaScreen, ATP viability (AID 461;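 active = Her2 level under about 52% in both replicate screens, with viability over 70% of control, limit read from the data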;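 as to Her2 level: lower value means less Her2 protein in the cells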;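 as to viability: percent of carrier control wells set as 100% viability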); settings: 18-24 h, measured here: SKBR3 viability, ATP luminescence, at 10 µM
[2] = target: Receptor tyrosine-protein kinase erbB-2 (Homo sapiens) (UniProt P04626); test: as above; settings: 18-24 h, at 10 µM, stronger effect = lower value
[3] = SK-BR-3 cell growth inhibitors, pilot screen, 24 h, human (AID 572;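 active = viability at or below 10% of carrier control in both of two separate runs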;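 also: compound exposure lasted between 18 and 24 h rather than exactly 24 h; 100% = carrier-treated control wells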); settings: SK-BR-3 viability, CellTiter-Glo luminescence, at 10 µM, stronger effect = lower value
[4] = HUVEC growth inhibition – cell-based, human, primary screen (AID 575;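 active = viability at or below 30% in both replicate assays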;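 also: 100% = median of untreated cell wells with 0.1% DMSO on each plate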); settings: HUVEC proliferation, CellTiter-Glo luminescence, 72 h; at 10 µM; stronger effect = lower value
In short: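 Material: primary human umbilical vein endothelial cells / Schedule: 72 h exposure, 37 °C, 5% CO2, 30 min RT equilibration / Signal: ATP-based CellTiter-Glo luminescent read / Read-out basis: percent of median DMSO-control luminescence / Control set: 32 DMSO-only cell-control wells (high), 32 MePR drug-control wells (low) per plate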

[5] = growth inhibitors of H69AR lung tumor, primary screen, human, duplicate replicates (AID 580;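 active = viability at or under a set limit in both replicates, limit being median viability minus 3 SD, cut at about 48% in these data, passing the limit was not always enough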;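 also: 100% = mean luminescence of untreated wells and 0% = no signal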); settings: H69AR lung tumor cells viability, ATP luminescence, 72 h; at 10 µM; stronger effect = lower value
[6] = reversal of MRP1-mediated doxorubicin resistance, pilot screen, H69AR cells, doxorubicin co-treatment (AID 601;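 active = viability loss from added drug above about 55%, and viability with drug at most 40%, in both replicates, limit read from the data, passing the limit was not always enough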); settings: CellTiter-Glo, 72 h, at 10 µM; for differential viability (reversal): stronger effect = higher value
[7] = 384-well plate pilot, post-Golgi transport modulator project, inhibition of yeast transport mutant growth (AID 636; in the data active = inhibition above about 31%); settings: absorbance 615 nm, about 18 h, stronger effect = higher value
[8] = growth suppression of yeast trafficking mutant, preliminary HTS, modulators of trafficking downstream of Golgi apparatus project, 1536-format plate, OD 615 nm (AID 637); settings: yeast transport mutant growth, absorbance 615 nm, 18 h; stronger effect = higher value
[9] = H69AR cells + 2 uM doxorubicin, measured here: viability with 2 uM doxorubicin, stronger effect = lower value
[10] = H69AR cells, compound alone cytotoxicity

Sequence of Receptor tyrosine-protein kinase erbB-2 (Homo sapiens) (P04626 whole entry, looked up): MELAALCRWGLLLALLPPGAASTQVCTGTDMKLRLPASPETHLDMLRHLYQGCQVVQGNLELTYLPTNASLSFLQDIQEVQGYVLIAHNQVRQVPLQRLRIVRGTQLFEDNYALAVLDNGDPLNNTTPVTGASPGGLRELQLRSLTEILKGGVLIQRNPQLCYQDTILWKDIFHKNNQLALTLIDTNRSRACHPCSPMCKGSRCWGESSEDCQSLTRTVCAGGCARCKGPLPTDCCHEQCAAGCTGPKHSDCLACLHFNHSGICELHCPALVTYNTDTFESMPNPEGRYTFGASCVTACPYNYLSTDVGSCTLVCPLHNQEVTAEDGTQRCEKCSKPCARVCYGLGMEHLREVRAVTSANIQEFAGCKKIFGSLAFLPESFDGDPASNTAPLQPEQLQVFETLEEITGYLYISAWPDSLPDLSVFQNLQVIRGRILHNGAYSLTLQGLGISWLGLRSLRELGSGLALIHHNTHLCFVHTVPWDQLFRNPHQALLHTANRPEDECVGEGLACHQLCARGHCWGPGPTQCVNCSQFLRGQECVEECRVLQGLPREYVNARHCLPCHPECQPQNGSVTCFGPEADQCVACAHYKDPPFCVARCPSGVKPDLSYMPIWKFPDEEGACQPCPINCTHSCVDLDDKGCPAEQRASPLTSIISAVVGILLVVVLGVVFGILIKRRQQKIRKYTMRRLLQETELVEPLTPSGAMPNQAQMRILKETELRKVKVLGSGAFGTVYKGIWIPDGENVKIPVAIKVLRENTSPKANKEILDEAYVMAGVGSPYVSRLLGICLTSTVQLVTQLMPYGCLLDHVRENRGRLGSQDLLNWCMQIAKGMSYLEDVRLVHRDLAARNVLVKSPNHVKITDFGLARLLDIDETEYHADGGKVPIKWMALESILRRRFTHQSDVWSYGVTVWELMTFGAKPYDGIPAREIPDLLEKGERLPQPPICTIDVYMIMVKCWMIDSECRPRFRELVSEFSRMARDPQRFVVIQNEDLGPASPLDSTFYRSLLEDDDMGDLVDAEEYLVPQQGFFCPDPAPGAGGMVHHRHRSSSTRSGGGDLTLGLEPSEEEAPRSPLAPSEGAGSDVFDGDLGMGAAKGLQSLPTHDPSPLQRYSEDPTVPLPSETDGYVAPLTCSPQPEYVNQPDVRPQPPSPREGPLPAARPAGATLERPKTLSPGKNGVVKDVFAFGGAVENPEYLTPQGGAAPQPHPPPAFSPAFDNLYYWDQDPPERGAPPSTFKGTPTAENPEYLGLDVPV

| SMILES | viability [1] [%] | Her2 level [2] | viability [3] | viability [4] | viability [5] | differential viability (reversal) ([6]; H69AR cells + 2 uM doxorubicin) | viability [6, 9] [%] | viability [6, 10] [%] | inhibition [7] | inhibition [8] |
| --- | --- | --- | --- | --- | --- | --- | --- | --- | --- | --- |
| COc1ccc2nc(N3CCC(C)CC3)c(C#N)cc2c1 | 108 | 101% (inactive) | 108% (inactive) | 86.6% (inactive) | 26.8% (active) | 3.77% (inactive) | 23 | 26.8 | -5.33% (inactive) | 2.62% (inactive) |
| COc1ccc(Cl)c(NCCC(=O)O)c1 | 88 | 107% (inactive) | 88% (inactive) | 98.6% (inactive) | 95.6% (inactive) | 7.1% (inactive) | 88.5 | 95.6 | -1.37% (inactive) | 9.37% (inactive) |
| O=C(Cc1ccccc1)N1CCCC(c2nc(-c3cccs3)no2)C1 (stereo not given) | 91.5 | 111% (inactive) | 91.5% (inactive) | 95.5% (inactive) | 102% (inactive) | 16.8% (inactive) | 85.7 | 102 | -5.27% (inactive) | -3.61% (inactive) |
| C=CCn1c(-c2ccccc2)c[nH]c1=S | 91 | 92.5% (inactive) | 91% (inactive) | 114% (inactive) | 99.9% (inactive) | 22.4% (inactive) | 77.5 | 99.9 | -5.84% (inactive) | 0.16% (inactive) |
| COc1ccc(CCNC(=O)c2ccncc2)cc1OC | 107 | 110% (inactive) | 107% (inactive) | 96.3% (inactive) | 97.5% (inactive) | 12.2% (inactive) | 85.3 | 97.5 | -6.27% (inactive) | -3.71% (inactive) |
| Cc1cc(C)n(C2=NS(=O)(=O)c3ccccc32)n1 | 86.5 | 115% (inactive) | 86.5% (inactive) | 108% (inactive) | 101% (inactive) | 6.08% (inactive) | 95.2 | 101 | 3.07% (inactive) | 5.08% (inactive) |
| O=C1CCCCCN1CSc1nc2ccccc2s1 | 123 | 101% (inactive) | 123% (inactive) | 80.5% (inactive) | 88% (inactive) | 4.73% (inactive) | 83.3 | 88 | -5.45% (inactive) | -2.62% (inactive) |
| CCOC(=O)COc1ccc(S(=O)(=O)Nc2ccc3c(c2)OCO3)cc1 | 164 | 113% (inactive) | 164% (inactive) | 10.4% (active) | 91% (inactive) | -1.11% (inactive) | 92.1 | 91 | -4.21% (inactive) | 9.02% (inactive) |
| O=C1CC(c2ccc(Cl)cc2)n2nc(N3C(=O)c4ccccc4C3=O)nc2N1 (stereo not given) | 106 | 93% (inactive) | 106% (inactive) | 95.5% (inactive) | 91.8% (inactive) | -2.29% (inactive) | 94.1 | 91.8 | -3.16% (inactive) | 4.59% (inactive) |
| COc1ccccc1Cn1nnc2c(=O)[nH]c(C3CCN(C(=O)c4ccccc4Cl)CC3)nc21 | 93 | 95.5% (inactive) | 93% (inactive) | 102% (inactive) | 82.2% (inactive) | 54.1% (inactive) | 28.1 | 82.2 | -3.64% (inactive) | 0.48% (inactive) |
| Cc1cccn2c(=O)c3cc(C#N)c(=O)n(CCCN4CCOCC4)c3nc12 | 88.5 | 85% (inactive) | 88.5% (inactive) | 99.8% (inactive) | 102% (inactive) | 20% (inactive) | 82.2 | 102 | -3.51% (inactive) | 1.83% (inactive) |
| COc1ccc(NC(=O)Nc2ccc(C)cc2OC(F)F)cc1OC | 95 | 79.5% (inactive) | 95% (inactive) | 88% (inactive) | 93% (inactive) | 6.81% (inactive) | 86.1 | 93 | -3.95% (inactive) | -6.67% (inactive) |
| CCOC(=O)N1CCC(NC(=O)CCc2c(C)nc3c(c(C)nn3C(C)(C)C)c2C)CC1 | 91 | 78.5% (inactive) | 91% (inactive) | 82.2% (inactive) | 85.1% (inactive) | 1.25% (inactive) | 83.9 | 85.1 | -4.61% (inactive) | -3.02% (inactive) |
| COc1ccccc1N1CC(C(=O)Nc2cccc(C(=O)O)c2)CC1=O (stereo not given) | 98 | 103% (inactive) | 98% (inactive) | 95.4% (inactive) | 94.1% (inactive) | -5.46% (inactive) | 99.6 | 94.1 | 3.07% (inactive) | -7.58% (inactive) |
| COc1ccc(OCc2cccc(C(=O)O)c2)cc1 | 105 | 78.5% (inactive) | 105% (inactive) | 75.7% (inactive) | 88.1% (inactive) | 7.06% (inactive) | 81 | 88.1 | -4.47% (inactive) | 0.91% (inactive) |
| COc1cc(-c2nnc(SCC(=O)c3cc(C)n(CC4CCCO4)c3C)o2)cc(OC)c1OC (stereo not given) | 104 | 66.5% (inactive) | 104% (inactive) | 76.4% (inactive) | 77.5% (inactive) | -2% (inactive) | 79.5 | 77.5 | -5.95% (inactive) | -4.83% (inactive) |

| SMILES | viability [1] [%] | Her2 level [2] | viability [3] | viability [4] | viability [5] | differential viability (reversal) ([6]; H69AR cells + 2 uM doxorubicin) | viability [6, 9] [%] | viability [6, 10] [%] | inhibition [7] | inhibition [8] |
| --- | --- | --- | --- | --- | --- | --- | --- | --- | --- | --- |
| Cc1nn(-c2ccc(F)cc2)c2sc(C(=O)O)cc12 | 99 | 103% (inactive) | 99% (inactive) | 72.9% (inactive) | 89.8% (inactive) | 5.49% (inactive) | 84.3 | 89.8 | 0% (inactive) | 1.64% (inactive) |
| O=C(OCC#CCSc1nnc(-c2ccncc2)o1)c1cccs1 | 118 | 102% (inactive) | 118% (inactive) | 88.2% (inactive) | 82% (inactive) | -1.25% (inactive) | 83.3 | 82 | -4.67% (inactive) | 1.43% (inactive) |
| CCOc1ccc2cc(C#N)c(SCC(=O)N3CCCC3)nc2c1 | 71.5 | 112% (inactive) | 71.5% (inactive) | 85.3% (inactive) | 87.3% (inactive) | 11.5% (inactive) | 75.8 | 87.3 | 6.45% (inactive) | -3.64% (inactive) |
| CC1=C(C(=O)NCc2ccccc2)C(c2ccccc2OCC(N)=O)NC(=O)N1 (stereo not given) | 93.5 | 77% (inactive) | 93.5% (inactive) | 89.1% (inactive) | 109% (inactive) | 15.9% (inactive) | 92.9 | 109 | -4.13% (inactive) | 1.43% (inactive) |
| CC(=O)N1CCc2cc(S(=O)(=O)NC(CC(C)C)C(=O)N3CCn4c3nc3ccccc34)ccc21 (stereo not given) | 88.5 | 87.5% (inactive) | 88.5% (inactive) | 92% (inactive) | 97.6% (inactive) | -3.44% (inactive) | 101 | 97.6 | -4.4% (inactive) | 1.8% (inactive) |
| COc1ccccc1NC(=O)c1ccc(NC(=O)CSc2nnnn2C)cc1 | 92 | 96% (inactive) | 92% (inactive) | 84% (inactive) | 13.1% (active) | -25.5% (inactive) | 38.7 | 13.1 | -6% (inactive) | -2.13% (inactive) |
| O=C(COc1nnnc2ccccc12)N1CCCc2ccccc21 | 97 | 87% (inactive) | 97% (inactive) | 98.2% (inactive) | 98.3% (inactive) | 0.405% (inactive) | 97.9 | 98.3 | -4.8% (inactive) | 6.07% (inactive) |
| CCCCC(c1nnnn1CS(=O)(=O)c1ccc(C)cc1)N1CCN(c2ccccc2)CC1 (stereo not given) | 102 | 88% (inactive) | 102% (inactive) | 69.5% (inactive) | 90.6% (inactive) | -0.75% (inactive) | 91.3 | 90.6 | -3.29% (inactive) | -1.27% (inactive) |
| CCSc1nnc(NC(=O)C(CC)(C(F)(F)F)C(F)(F)F)s1 | 79.5 | 120% (inactive) | 79.5% (inactive) | 68.9% (inactive) | 74% (inactive) | 0.58% (inactive) | 73.4 | 74 | 0.41% (inactive) | 33.3% (active) |
| CCCOc1ccc([C@@H]2C3CN(C(=O)OCC)CC=C3C(C#N)=C(N)C2(C#N)C#N)cc1OC (stereo not given in full) | 88 | 40% (active) | 88% (inactive) | 85.2% (inactive) | 63.4% (inactive) | -11.8% (inactive) | 75.2 | 63.4 | -7.03% (inactive) | 0% (inactive) |
| COC(=O)c1ccc(NC(=O)C2CC(=O)N(c3cc(C)ccc3C)C2)cc1 (stereo not given) | 97 | 99.5% (inactive) | 97% (inactive) | 96.3% (inactive) | 89.8% (inactive) | 3.6% (inactive) | 86.2 | 89.8 | -1.76% (inactive) | 13.7% (inactive) |
| Cc1ccc2cc(C#N)c(N3CCCC3)nc2c1C | 77 | 70.5% (inactive) | 77% (inactive) | 91.4% (inactive) | 74.8% (inactive) | -3.67% (inactive) | 78.5 | 74.8 | -5.27% (inactive) | -2.33% (inactive) |
| CCC(NC(=O)Nc1cc(OC)c(OC)c(OC)c1)(C(F)(F)F)C(F)(F)F | 112 | 83.5% (inactive) | 112% (inactive) | 105% (inactive) | 93% (inactive) | -7.81% (inactive) | 101 | 93 | -4.47% (inactive) | 11% (inactive) |
| CC(C)C1N=C2c3ccccc3N=C(SCc3cc(=O)n4ccccc4n3)N2C1=O (stereo not given) | 89 | 135% (inactive) | 89% (inactive) | 97.6% (inactive) | 80.1% (inactive) | -20.5% (inactive) | 101 | 80.1 | 2.24% (inactive) | -3.67% (inactive) |
| O=C(NCc1cccnc1)c1ccc(=O)oc1 | 89.5 | 90% (inactive) | 89.5% (inactive) | 106% (inactive) | 83.4% (inactive) | -4.97% (inactive) | 88.3 | 83.4 | -5.81% (inactive) | -5.33% (inactive) |
